Activity calls are given as the source filed them. The calls are words filed in the database; no cut-off is given here.

These results are taken from ChEMBL document CHEMBL5113557, “Structural Basis for Inhibition of Mutant EGFR with Lazertinib (YH25448)” (ACS Med Chem Lett, 2022).

In test [1] the target is T1, Receptor tyrosine-protein kinase erbB-2 (Homo sapiens, UniProt P04626). As to the kind of experiment: Inhibition of recombinant human N-terminal GST-tagged HER2 wild type (679 to 1255 residues) expressed in baculovirus infected Sf9 insect cells using AQT0794 measured up to 240 mins by fluorescence assay. In outline: (§1)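 Time-dependent kinetic assay on the HER2 kinase domain with 1000 μM ATP and 15 μM Sox-based substrate sensor. Data come from a single experiment run in duplicate. kinact and Ki were obtained from a two-step fit, and errors are the standard error from the fit.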

Test [2] concerns BaF3. As to the kind of experiment: Antiproliferative activity against mouse BAF3 cells harboring EGFR L858R mutant after 72 hrs by resazurin dye-based fluorescence assay. It counts as functional, cell-based. Conditions: BaF3, 72 h. In outline: (§2)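 Ba/F3 cells engineered to express each target were exposed to inhibitor for 72 h, after which proliferation was measured.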
A general note: Resazurin is reduced to fluorescent resorufin, in cell work by metabolically active cells.

Test [3] deals with Epidermal growth factor receptor (Homo sapiens), P00533 [L858R,T790M]. Particulars: NCI-H1975, dose 5-50 nM, time 2.0 hrs.
Test [4] has as its target T1, Receptor tyrosine-protein kinase erbB-2. As to the kind of experiment: Inhibition of HER2 in human BT474 cells assessed as reduction in autophosphorylation at Y1221/1222 residue at 5 to 100 nM after 6 hrs by Western blot analysis. Conditions: BT-474, dose 5-100 nM. The test is classed as cell-based. The method in brief: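 BT474 HER2-overexpressing breast cancer cells were treated with inhibitor at a range of doses for 6 h. Phospho-HER2 (pY1221/1222) was detected by Western blot. The blots shown are representative of three independent experiments.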
(In general: A western blot detects proteins with antibodies after separation by electrophoresis.)

The subject of test [5] is BaF3. The test is described as follows: Antiproliferative activity against mouse BAF3 cells harboring EGFR L858R/T790M mutant after 72 hrs by resazurin dye-based fluorescence assay. Conditions: BaF3, 72 h. It counts as functional, cell-based. The method in brief:
as §2

The target in test [6] is T1, Receptor tyrosine-protein kinase erbB-2. As to the kind of experiment: Inhibition of recombinant human N-terminal GST-tagged HER2 wild type (679 to 1255 residues) expressed in baculovirus infected Sf9 insect cells assessed as Kinact/Ki ratio using AQT0794 measured up to 240 mins by fluorescence assay. In outline:
as §1

The species named for test [7] is Homo sapiens. As to the kind of experiment: Selectivity ratio of Kinact for human N-terminal GST-tagged EGFR (669 to 1210 residues) (unknown origin) L858R/T790M mutant to Kinact for human N-terminal GST-tagged EGFR wild type (669 to 1210 residues) (unknown origin).
For test [8], the target named is T2, Epidermal growth factor receptor (Homo sapiens, UniProt P00533). Particulars: Sf21, time <= 240.0 min.
The species named for test [9] is Homo sapiens. As to the kind of experiment: Selectivity ratio of Ki for human N-terminal GST-tagged EGFR wild type (669 to 1210 residues) (unknown origin) to Ki for human N-terminal GST-tagged EGFR L858R/T790M mutant (669 to 1210 residues) (unknown origin).
In test [10] the target is T2, Epidermal growth factor receptor. The test is described as follows: Inhibition of recombinant human N-terminal GST-tagged EGFR wild type (669 to 1210 residues) expressed in baculovirus infected Sf21 insect cells insect cells using AQT0734 as substrate measured up to 240 mins by fluorescence assay.
Test [11] has as its system BaF3. The test is described as follows: Antiproliferative activity against mouse BAF3 cells harboring HER2 wild type after 72 hrs by resazurin dye-based fluorescence assay. It counts as functional, cell-based. Particulars: BaF3, 72 h. The method in brief: as §2
For test [12], the target named is Epidermal growth factor receptor (Homo sapiens, UniProt P00533, L858R/T790M). The test is described as follows: Inhibition of recombinant human N-terminal GST-tagged EGFR (669 to 1210 residues) (unknown origin) L858R/T790M mutant expressed in baculovirus infected Sf21 insect cells using AQT0734 as substrate measured up to 240 mins by fluorescence assay.
Test [13] relates to Epidermal growth factor receptor (Homo sapiens), P00533 [L858R,T790M]. Conditions: Sf21, time <= 240.0 min.
Test [14] deals with T1, Receptor tyrosine-protein kinase erbB-2. As to the kind of experiment: Inhibition of recombinant human N-terminal GST-tagged HER2 wild type (679 to 1255 residues) expressed in baculovirus infected Sf9 insect cells assessed as Kinact using AQT0794 as substrate measured up to 240 mins by fluorescence assay. The method in brief: as §1
Test [15] is filed under the species Homo sapiens. The test is described as follows: Selectivity ratio of Kinact/Ki for human N-terminal GST-tagged EGFR (669 to 1210 residues) (unknown origin) L858R/T790M mutant to Kinact/Ki for human N-terminal GST-tagged EGFR wild type (669 to 1210 residues) (unknown origin).

T1 sequence (P04626 whole entry, the tested form may be a part): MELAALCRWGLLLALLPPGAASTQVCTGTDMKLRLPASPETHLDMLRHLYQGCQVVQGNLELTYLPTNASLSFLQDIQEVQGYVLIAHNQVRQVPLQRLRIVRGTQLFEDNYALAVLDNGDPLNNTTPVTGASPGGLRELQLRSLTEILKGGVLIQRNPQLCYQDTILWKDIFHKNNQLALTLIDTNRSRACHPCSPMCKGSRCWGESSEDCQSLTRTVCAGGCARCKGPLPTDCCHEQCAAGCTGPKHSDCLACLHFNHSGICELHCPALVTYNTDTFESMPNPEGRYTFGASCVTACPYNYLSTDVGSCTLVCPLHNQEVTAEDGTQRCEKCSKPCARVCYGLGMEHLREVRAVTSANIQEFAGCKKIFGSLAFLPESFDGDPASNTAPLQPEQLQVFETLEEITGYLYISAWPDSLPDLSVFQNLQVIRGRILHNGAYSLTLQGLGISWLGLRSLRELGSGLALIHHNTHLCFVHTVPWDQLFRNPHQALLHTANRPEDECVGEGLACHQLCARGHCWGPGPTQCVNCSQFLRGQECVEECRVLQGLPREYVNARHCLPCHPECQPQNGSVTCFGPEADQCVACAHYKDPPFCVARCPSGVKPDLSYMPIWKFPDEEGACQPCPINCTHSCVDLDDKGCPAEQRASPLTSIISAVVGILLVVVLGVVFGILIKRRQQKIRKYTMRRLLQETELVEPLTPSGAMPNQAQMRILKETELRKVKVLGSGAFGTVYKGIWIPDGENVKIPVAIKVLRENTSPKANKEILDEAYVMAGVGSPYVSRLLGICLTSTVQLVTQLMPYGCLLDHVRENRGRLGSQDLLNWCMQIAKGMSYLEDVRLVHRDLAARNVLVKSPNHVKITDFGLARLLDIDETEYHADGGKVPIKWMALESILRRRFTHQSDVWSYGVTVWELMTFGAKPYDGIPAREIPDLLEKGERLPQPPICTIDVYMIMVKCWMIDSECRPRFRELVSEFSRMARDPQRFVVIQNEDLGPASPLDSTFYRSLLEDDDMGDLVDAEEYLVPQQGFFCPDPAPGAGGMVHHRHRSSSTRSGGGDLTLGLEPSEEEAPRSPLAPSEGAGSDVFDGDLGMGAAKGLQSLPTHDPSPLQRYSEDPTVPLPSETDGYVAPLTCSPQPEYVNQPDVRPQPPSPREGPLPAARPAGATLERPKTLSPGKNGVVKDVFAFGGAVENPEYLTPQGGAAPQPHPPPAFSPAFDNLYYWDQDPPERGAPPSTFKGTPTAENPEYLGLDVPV
Chain of Epidermal growth factor receptor (Homo sapiens), P00533 [L858R,T790M] (P00533 whole entry T790M/L858R, looked up, the tested form may be a part): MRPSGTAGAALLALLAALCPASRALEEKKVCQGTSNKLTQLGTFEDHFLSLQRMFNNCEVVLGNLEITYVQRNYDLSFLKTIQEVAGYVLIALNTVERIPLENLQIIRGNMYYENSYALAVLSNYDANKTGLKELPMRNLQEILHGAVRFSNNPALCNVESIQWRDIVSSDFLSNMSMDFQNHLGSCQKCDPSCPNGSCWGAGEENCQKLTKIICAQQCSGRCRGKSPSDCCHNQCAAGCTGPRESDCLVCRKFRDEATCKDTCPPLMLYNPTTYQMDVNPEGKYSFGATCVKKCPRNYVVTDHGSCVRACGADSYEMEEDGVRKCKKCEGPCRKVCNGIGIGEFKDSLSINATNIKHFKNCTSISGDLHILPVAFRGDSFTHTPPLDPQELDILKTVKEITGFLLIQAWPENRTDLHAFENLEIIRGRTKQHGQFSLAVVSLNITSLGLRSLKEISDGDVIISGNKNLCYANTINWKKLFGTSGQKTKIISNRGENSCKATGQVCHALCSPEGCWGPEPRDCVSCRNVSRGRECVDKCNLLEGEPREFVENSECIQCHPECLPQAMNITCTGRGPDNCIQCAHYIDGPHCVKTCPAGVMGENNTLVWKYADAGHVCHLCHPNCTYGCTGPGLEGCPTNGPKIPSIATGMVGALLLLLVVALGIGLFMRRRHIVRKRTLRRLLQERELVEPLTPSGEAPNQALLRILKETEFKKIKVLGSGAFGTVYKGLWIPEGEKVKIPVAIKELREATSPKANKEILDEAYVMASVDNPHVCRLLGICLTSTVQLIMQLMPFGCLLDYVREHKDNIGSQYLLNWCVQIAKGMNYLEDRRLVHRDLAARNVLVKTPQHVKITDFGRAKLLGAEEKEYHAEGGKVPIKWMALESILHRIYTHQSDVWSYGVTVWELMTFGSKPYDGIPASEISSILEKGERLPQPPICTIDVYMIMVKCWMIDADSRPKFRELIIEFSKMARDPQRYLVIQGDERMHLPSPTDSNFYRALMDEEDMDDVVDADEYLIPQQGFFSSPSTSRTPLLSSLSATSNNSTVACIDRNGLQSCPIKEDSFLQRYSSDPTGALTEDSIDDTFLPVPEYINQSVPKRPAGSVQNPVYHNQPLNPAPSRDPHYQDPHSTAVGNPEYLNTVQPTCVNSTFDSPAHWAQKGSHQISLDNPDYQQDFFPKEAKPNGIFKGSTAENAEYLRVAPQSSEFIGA
T2 sequence (P00533 whole entry, the tested form may be a part): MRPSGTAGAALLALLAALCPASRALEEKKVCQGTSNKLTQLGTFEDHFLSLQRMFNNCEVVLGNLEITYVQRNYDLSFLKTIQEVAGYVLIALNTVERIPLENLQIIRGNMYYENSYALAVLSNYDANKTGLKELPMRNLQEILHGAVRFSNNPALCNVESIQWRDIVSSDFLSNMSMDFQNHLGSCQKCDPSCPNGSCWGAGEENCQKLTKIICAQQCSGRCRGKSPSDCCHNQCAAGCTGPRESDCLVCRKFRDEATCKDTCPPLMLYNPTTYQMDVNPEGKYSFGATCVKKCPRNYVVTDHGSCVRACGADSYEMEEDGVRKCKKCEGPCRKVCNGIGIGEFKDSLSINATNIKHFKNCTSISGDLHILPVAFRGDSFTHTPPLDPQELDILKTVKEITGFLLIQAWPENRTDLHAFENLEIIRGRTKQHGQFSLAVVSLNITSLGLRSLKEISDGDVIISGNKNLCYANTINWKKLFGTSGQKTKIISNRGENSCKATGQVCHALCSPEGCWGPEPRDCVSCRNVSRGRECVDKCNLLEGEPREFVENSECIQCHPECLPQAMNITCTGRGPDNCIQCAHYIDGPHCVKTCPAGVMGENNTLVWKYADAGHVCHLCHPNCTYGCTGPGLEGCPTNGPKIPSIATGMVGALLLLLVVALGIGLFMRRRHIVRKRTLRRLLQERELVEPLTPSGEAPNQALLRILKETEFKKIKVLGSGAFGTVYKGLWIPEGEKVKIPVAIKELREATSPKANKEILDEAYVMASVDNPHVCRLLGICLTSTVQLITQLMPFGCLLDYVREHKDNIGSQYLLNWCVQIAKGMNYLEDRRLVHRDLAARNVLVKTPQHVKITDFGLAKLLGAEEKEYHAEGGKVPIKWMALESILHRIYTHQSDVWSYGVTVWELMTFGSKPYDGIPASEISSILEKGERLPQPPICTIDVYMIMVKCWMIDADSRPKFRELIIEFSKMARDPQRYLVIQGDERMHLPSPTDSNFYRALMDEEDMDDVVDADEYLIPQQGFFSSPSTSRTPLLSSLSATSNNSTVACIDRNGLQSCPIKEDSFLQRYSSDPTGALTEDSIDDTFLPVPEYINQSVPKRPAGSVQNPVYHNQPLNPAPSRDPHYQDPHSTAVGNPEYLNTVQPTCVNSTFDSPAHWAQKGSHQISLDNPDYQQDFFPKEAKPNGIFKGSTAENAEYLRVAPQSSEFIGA
Chain of Epidermal growth factor receptor (Homo sapiens, UniProt P00533, L858R/T790M) (P00533 25-1210 T790M/L858R limits assumed): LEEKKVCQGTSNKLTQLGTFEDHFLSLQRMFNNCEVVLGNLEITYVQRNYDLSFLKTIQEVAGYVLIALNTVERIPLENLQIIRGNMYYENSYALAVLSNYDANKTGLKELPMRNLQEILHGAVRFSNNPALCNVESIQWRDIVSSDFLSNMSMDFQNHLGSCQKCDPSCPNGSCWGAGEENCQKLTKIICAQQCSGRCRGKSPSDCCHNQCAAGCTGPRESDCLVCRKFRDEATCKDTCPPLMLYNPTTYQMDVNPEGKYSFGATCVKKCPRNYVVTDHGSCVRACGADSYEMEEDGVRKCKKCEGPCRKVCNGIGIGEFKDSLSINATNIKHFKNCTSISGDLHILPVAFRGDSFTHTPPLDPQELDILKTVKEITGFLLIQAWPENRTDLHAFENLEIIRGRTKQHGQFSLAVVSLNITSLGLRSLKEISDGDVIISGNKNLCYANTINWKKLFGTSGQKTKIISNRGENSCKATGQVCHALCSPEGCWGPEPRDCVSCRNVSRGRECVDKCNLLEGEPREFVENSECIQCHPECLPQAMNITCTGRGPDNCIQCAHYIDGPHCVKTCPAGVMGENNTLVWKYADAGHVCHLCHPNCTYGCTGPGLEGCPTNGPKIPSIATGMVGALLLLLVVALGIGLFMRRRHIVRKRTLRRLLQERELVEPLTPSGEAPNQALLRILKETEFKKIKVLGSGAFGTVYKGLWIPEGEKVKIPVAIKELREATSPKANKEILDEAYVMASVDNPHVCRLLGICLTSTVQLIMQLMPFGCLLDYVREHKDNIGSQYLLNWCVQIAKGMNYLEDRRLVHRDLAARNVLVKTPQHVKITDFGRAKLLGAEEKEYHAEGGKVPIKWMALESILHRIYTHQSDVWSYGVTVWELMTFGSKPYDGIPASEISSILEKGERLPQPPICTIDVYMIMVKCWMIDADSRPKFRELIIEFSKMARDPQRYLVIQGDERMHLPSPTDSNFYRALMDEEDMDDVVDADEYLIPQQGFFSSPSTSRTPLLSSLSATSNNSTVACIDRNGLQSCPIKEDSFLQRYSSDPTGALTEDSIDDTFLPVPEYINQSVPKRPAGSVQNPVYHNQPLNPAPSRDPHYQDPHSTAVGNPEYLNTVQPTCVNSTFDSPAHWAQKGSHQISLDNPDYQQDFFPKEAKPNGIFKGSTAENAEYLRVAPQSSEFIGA

`C=CC(=O)Nc1ccc(OC)c(Nc2cc(-c3[nH]c(SC)nc3-c3ccc(F)cc3)ccn2)c1`: the inhibition constant Ki (usually the equilibrium dissociation constant of an inhibitor or competing ligand from its target) in test [1] amounted to 0.142 µM. Moreover, the half-maximal effective concentration (EC50) (commonly the concentration that produces a half-maximal response) worked out at 0.00051 µM in test [2] and 0.021 µM in test [5]. The inhibition entry in test [3] and in test [4] was “Active” throughout.
Take `C=CC(=O)Nc1cc(Nc2nccc(-n3cc(CN(C)C)c(-c4ccccc4)n3)n2)c(OC)cc1N1CCOCC1` [LAZERTINIB]: the Ki in test [1] was 0.437 µM; in test [10], 0.271 µM; in test [12], 0.034 µM. Further, in [6], the Ratio stood at 6310 M⁻¹ s⁻¹. Moreover, the Selectivity ratio in [7] came to 0.36; in [15] it was 3.2. Also, the Kinact in [8] was 0.648 min⁻¹; in test [13] it was 0.235 min⁻¹; in test [14], 0.166 min⁻¹. For the same compound, in test [9], the Ratio Ki is 8. For the same compound, the results for the EC50 in test [2], in [11] and in test [5] were 0.0048 µM, more than 0.1 µM and 0.0074 µM, respectively. In addition, the inhibition entry in test [3] and in test [4] was “Active” each time.
As for `C=CC(=O)Nc1cc(Nc2nccc(-c3cn(C)c4ccccc34)n2)c(OC)cc1N(C)CCN(C)C` [OSIMERTINIB], the 50% effective concentration (EC50) in test [2] amounted to 0.0032 µM; in [11] it was 0.034 µM; in test [5] it was 0.014 µM. For the same compound, the inhibition entry in test [4] is “Active”.
